Tests used:
MCF7 = assay: Growth inhibition of human MCF7 cells assessed as cell growth at 10^-4 M incubated for 48 hrs by sulforhodamine B assay; type: functional; conditions: MCF7, 48 h, read-out: Activity
MDA-MB-468 = assay: Growth inhibition of human MDA-MB-468 cells assessed as cell growth at 10^-4 M incubated for 48 hrs by sulforhodamine B assay; type: functional; conditions: MDA-MB-468, 48 h, read-out: Activity
K562 = assay: Growth inhibition of human K562 cells incubated for 48 hrs by sulforhodamine B assay; type: functional; conditions: K562, 48 h
Method in brief: (§1)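 Cells were plated at 5,000–40,000 per well according to doubling time and preincubated 24 h at 37 °C in 5% CO2; time-zero plates were then TCA-fixed. Five concentrations (10-fold or ½-log dilutions, DMSO stock) were incubated 48 h. Cells were TCA-fixed, stained with 0.4% SRB and read at 515 nm. GI50 was taken where [(Ti−Tz)/(C−Tz)]×100 = 50.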

[1] = Growth inhibition of human RPMI8226 cells incubated for 48 hrs by sulforhodamine B assay; type: functional; conditions: RPMI-8226, 48 h; method in brief: as §1
[2] = Growth inhibition of human HOP62 cells incubated for 48 hrs by sulforhodamine B assay; type: functional; conditions: HOP-62, 48 h
Method in brief: (§2)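 Cells seeded at 5,000–40,000/well according to doubling time and preincubated 24 h at 37 °C, 5% CO2. Time-zero plates were TCA-fixed. DMSO concentrate was diluted in medium with 50 µg/ml gentamicin to give five concentrations (10-fold or ½ log steps), then exposed 48 h. Cells were TCA-fixed, stained with 0.4% SRB and read at 515 nm. Percent growth was taken against time-zero and control; GI50, TGI and LC50 derived.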

[3] = Growth inhibition of human Hs 578T cells incubated for 48 hrs by sulforhodamine B assay; type: functional; method in brief: as §1
SK-MEL-2 = assay: Growth inhibition of human SK-MEL-2 cells assessed as cell growth at 10^-8 M incubated for 48 hrs by sulforhodamine B assay; type: functional; conditions: SK-MEL-2, 48 h, read-out: Activity
ACHN = assay: Growth inhibition of human ACHN cells assessed as cell growth at 10^-8 M incubated for 48 hrs by sulforhodamine B assay; type: functional; conditions: read-out: Activity
Method in brief: (§3)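 Five-dose assay: five concentrations from 10-fold or ½-log serial dilutions. Cells are plated at 5,000–40,000 per well according to doubling time, grown 24 h, then exposed 48 h at 37 °C, 5% CO₂. Fixed with cold 50% TCA (final addition) for 60 min at 4 °C and stained with 0.4% SRB in 1% acetic acid. Bound dye is solubilized in 10 mM Tris base and read at 515 nm. GI₅₀ is where [(Ti−Tz)/(C−Tz)]×100 = 50, with a time-zero plate as Tz.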

[4] = Growth inhibition of human TK10 cells assessed as cell growth at 10^-8 M incubated for 48 hrs by sulforhodamine B assay; type: functional; conditions: TK-10, 48 h, read-out: Activity
SR = assay: Growth inhibition of human SR cells assessed as cell growth at 10^-7 M incubated for 48 hrs by sulforhodamine B assay; type: functional; conditions: read-out: Activity
[5] = Growth inhibition of human HCC2998 cells assessed as cell growth at 10^-4 M incubated for 48 hrs by sulforhodamine B assay; type: functional; conditions: HCC 2998, 48 h, read-out: Activity
786-0 = assay: Growth inhibition of human 786-0 cells assessed as cell growth at 10^-4 M incubated for 48 hrs by sulforhodamine B assay; type: functional; conditions: 786-0, 48 h, read-out: Activity; method in brief: as §3
[6] = Growth inhibition of human OVCAR5 cells assessed as cell growth at 10 uM incubated for 48 hrs by sulforhodamine B assay; type: functional; conditions: OVCAR-5, 48 h, read-out: Activity
CCRF-CEM = assay: Growth inhibition of human CCRF-CEM cells assessed as cell growth at 10^-8 M incubated for 48 hrs by sulforhodamine B assay; type: functional; conditions: read-out: Activity
Method in brief: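 Leukemia line in the five-dose format: five concentrations from 10-fold or ½-log serial dilutions. Plated at 5,000–40,000 cells per well, preincubated 24 h, then compound added for 48 h at 37 °C, 5% CO₂. Sulforhodamine B absorbance read at 515 nm. Growth is computed against time-zero (Tz) and control (C) readings; GI₅₀ is where [(Ti−Tz)/(C−Tz)]×100 = 50.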

[7] = Growth inhibition of human PC3 cells assessed as cell growth at 10^-7 M incubated for 48 hrs by sulforhodamine B assay; type: functional; conditions: PC-3, 48 h, read-out: Activity
NCI-H522 = assay: Growth inhibition of human NCI-H522 cells assessed as cell growth at 10^-6 M incubated for 48 hrs by sulforhodamine B assay; type: functional; conditions: NCI-H522, 48 h, read-out: Activity
Malme-3M = assay: Growth inhibition of human MALME-3M cells assessed as cell growth at 10^-8 M incubated for 48 hrs by sulforhodamine B assay; type: functional; conditions: read-out: Activity
MDA-MB-435 = assay: Growth inhibition of human MDA-MB-435 cells assessed as cell growth at 10^-6 M incubated for 48 hrs by sulforhodamine B assay; type: functional; conditions: MDA-MB-435, 48 h, read-out: Activity
[8] = Growth inhibition of human OVCAR5 cells assessed as cell growth at 10^-6 M incubated for 48 hrs by sulforhodamine B assay; type: functional; conditions: OVCAR-5, 48 h, read-out: Activity
[9] = Growth inhibition of human OVCAR8 cells assessed as cell growth at 10^-6 M incubated for 48 hrs by sulforhodamine B assay; type: functional; conditions: OVCAR-8, 48 h, read-out: Activity
[10] = Growth inhibition of human COLO205 cells assessed as cell growth at 10^-5 M incubated for 48 hrs by sulforhodamine B assay; type: functional; conditions: COLO 205, 48 h, read-out: Activity; method in brief: as §2
[11] = Growth inhibition of human HCC2998 cells assessed as cell growth at 10^-5 M incubated for 48 hrs by sulforhodamine B assay; type: functional; conditions: HCC 2998, 48 h, read-out: Activity; method in brief: as §2
Albumin = Albumin (Bos taurus, UniProt P02769); assay: Binding affinity to bovine serum albumin assessed as enhancement in emission spectra up to 20 uM by fluorescence spectroscopic analysis relative to control; type: ADME; conditions: cattle, isolated protein
Sequence of Albumin (P02769 whole entry): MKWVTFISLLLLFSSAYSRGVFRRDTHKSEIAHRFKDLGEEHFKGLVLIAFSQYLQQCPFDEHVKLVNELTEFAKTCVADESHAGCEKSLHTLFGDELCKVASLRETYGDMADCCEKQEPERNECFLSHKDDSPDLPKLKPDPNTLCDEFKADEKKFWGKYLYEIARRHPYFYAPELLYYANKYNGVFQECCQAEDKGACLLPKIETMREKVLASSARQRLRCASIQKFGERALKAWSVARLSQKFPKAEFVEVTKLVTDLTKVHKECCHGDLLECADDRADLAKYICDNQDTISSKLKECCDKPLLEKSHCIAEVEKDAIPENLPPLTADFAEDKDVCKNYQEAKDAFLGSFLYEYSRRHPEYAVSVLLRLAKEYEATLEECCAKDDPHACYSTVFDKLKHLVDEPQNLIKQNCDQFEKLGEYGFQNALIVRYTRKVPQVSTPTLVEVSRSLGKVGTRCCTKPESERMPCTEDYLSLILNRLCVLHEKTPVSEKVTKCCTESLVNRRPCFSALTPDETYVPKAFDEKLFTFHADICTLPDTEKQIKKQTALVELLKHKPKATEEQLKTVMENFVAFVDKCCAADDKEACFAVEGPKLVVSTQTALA
Method in brief: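 Fluorescence titration of 10 µM BSA in 0.1 M phosphate buffer pH 7.4 with compound at 0–20 µM, diluted from DMSO stocks. Excitation 280 nm, slit 10 nm, 1 cm quartz cell, 300 K. Changes in the 350 nm Trp emission, new bands near 370–373 nm and isoemissive points are read against BSA alone.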

[12] = Growth inhibition of human leukemia cells incubated for 48 hrs by sulforhodamine B assay; type: functional; conditions: Leukemia cell; for CC50: read-out: LC50 (the source's name)
[13] = read-out: LC50 (the source's name)
[14] = read-out: pLC50 (the source's name) (converted)

c1ccc(-c2nc(Nc3ccc(-c4nc5ccccc5[nH]4)cc3)nc(N3CCOCC3)n2)cc1
growth at 100 µM (MCF7): -52% | growth at 100 µM (MDA-MB-468): -58% | GI50 (K562; read-out: GI50): 0.295 µM | CC50 (K562; [13]): 8.31 µM | TGI (K562; read-out: TGI): 0.959 µM | GI50 (K562; read-out: pGI50 (converted)): 0.295 µM | CC50 (K562; [14]): 8.32 µM | TGI (K562; read-out: pTGI (converted)): 0.955 µM | GI50 ([1]; read-out: GI50): 1.11 µM | CC50 [1, 13]: > 100 µM | TGI ([1]; read-out: TGI): 4.23 µM | GI50 ([1]; read-out: pGI50 (converted)): 1.12 µM | CC50 [1, 14]: > 100 µM | TGI ([1]; read-out: pTGI (converted)): 4.27 µM | GI50 ([2]; read-out: GI50): 1.73 µM | LC50 ([2]; read-out: LC50): 7.16 µM | TGI ([2]; read-out: TGI): 3.52 µM | GI50 ([2]; read-out: pGI50 (converted)): 1.74 µM | LC50 ([2]; read-out: pLC50 (converted)): 7.08 µM | TGI ([2]; read-out: pTGI (converted)): 3.55 µM | GI50 ([3]; read-out: GI50): 1.89 µM | CC50 [3, 13]: > 100 µM | TGI ([3]; read-out: TGI): 6.04 µM | GI50 ([3]; read-out: pGI50 (converted)): 1.91 µM | CC50 [3, 14]: > 100 µM | TGI ([3]; read-out: pTGI (converted)): 6.03 µM | growth at 0.01 µM (SK-MEL-2): 105% | growth at 0.01 µM (ACHN): 96% | growth at 0.01 µM [4]: 99% | growth at 0.1 µM (SR): 58% | growth at 100 µM [5]: -48% | growth at 100 µM (786-0): -71% | growth at 10 µM [6]: 0.63% | growth at 0.01 µM (CCRF-CEM): 102% | growth at 0.1 µM [7]: 106% | growth at 1 µM (NCI-H522): 109% | growth at 0.01 µM (Malme-3M): 106% | growth at 1 µM (MDA-MB-435): 96% | growth at 1 µM [8]: 112% | growth at 1 µM [9]: 89% | growth at 10 µM [10]: -73% | growth at 10 µM [11]: -62% | Activity (Albumin): 22.78% | GI50 [12]: 0.57 µM | TGI [12]: 2.17 µM | CC50 [12]: 16.3 µM

Fc1ccc(-c2nc(Nc3ccc(-c4nc5ccccc5[nH]4)cc3)nc(N3CCOCC3)n2)cc1
growth at 100 µM (MCF7): 1% | growth at 100 µM (MDA-MB-468): -19% | GI50 (K562; read-out: GI50): 2.45 µM | CC50 (K562; [13]): > 100 µM | GI50 (K562; read-out: pGI50 (converted)): 2.45 µM | CC50 (K562; [14]): > 100 µM | GI50 ([1]; read-out: GI50): 1.93 µM | CC50 [1, 13]: > 100 µM | TGI ([1]; read-out: TGI): 6.54 µM | GI50 ([1]; read-out: pGI50 (converted)): 1.95 µM | CC50 [1, 14]: > 100 µM | TGI ([1]; read-out: pTGI (converted)): 6.61 µM | GI50 ([2]; read-out: GI50): 2.11 µM | LC50 ([2]; read-out: LC50): > 100 µM | TGI ([2]; read-out: TGI): 5.3 µM | GI50 ([2]; read-out: pGI50 (converted)): 2.09 µM | LC50 ([2]; read-out: pLC50 (converted)): > 100 µM | TGI ([2]; read-out: pTGI (converted)): 5.25 µM | GI50 ([3]; read-out: GI50): 1.76 µM | CC50 [3, 13]: > 100 µM | TGI ([3]; read-out: TGI): 6.96 µM | GI50 ([3]; read-out: pGI50 (converted)): 1.78 µM | CC50 [3, 14]: > 100 µM | TGI ([3]; read-out: pTGI (converted)): 6.92 µM | growth at 0.01 µM (SK-MEL-2): 103% | growth at 0.01 µM (ACHN): 100% | growth at 0.01 µM [4]: 91% | growth at 0.1 µM (SR): 87% | growth at 100 µM [5]: 2% | growth at 100 µM (786-0): -68% | growth at 10 µM [6]: 66.3% | growth at 0.01 µM (CCRF-CEM): 102% | growth at 0.1 µM [7]: 105% | growth at 1 µM (NCI-H522): 97% | growth at 0.01 µM (Malme-3M): 96% | growth at 1 µM (MDA-MB-435): 95% | growth at 1 µM [8]: 92% | growth at 1 µM [9]: 101% | growth at 10 µM [10]: -55% | growth at 10 µM [11]: 4% | Activity (Albumin): 71.83% | GI50 [12]: 2.02 µM | TGI [12]: 6.11 µM | CC50 [12]: > 100 µM

Source: ChEMBL document CHEMBL3808334, “Synthesis and in vitro evaluation of novel triazine analogues as anticancer agents and their interaction studies with bovine serum albumin” (Eur J Med Chem, 2016)
